Our source for the IC50 and Ratio values is ChEMBL document CHEMBL1132481 (J Med Chem, 1999).

Assay [1] deals with T1, Sodium-dependent dopamine transporter (Rattus norvegicus, UniProt P23977). As to the kind of experiment: Inhibitory potency against [3H]DA uptake […]. The method in brief: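 Rat striatal S1 fraction (CO2-anesthetized rats) diluted in Krebs-phosphate buffer (pH 7.4, O2/CO2-equilibrated, with pargyline and ascorbate). Preincubated with drug 10 min at 37 °C, then [3H]DA for 2.0 min. Nonspecific uptake measured at 0 °C. Stopped with chilled buffer and GF/C filtration, then scintillation counting. IC50 from usually five concentrations, each in duplicate.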

Assay [2] concerns the target T1, Sodium-dependent dopamine transporter. As to the kind of experiment: Inhibitory potency against dopamine (DA) transporter using [3H]WIN-35428 (WIN-) binding assay.
The target in assay [3] is Norepinephrine transporter (Rattus norvegicus, UniProt Q9WTR4). As to the kind of experiment: Selectivity for the norepinephrine transporter using [3H]nisoxetine binding assay. Put shortly:
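Norepinephrine transporter binding used 8 mg frontal cortex from male Sprague–Dawley rats with 0.5 nM [3H]nisoxetine. Incubated 60 min. Nonspecific binding defined with 1 μM desipramine. Ice-cold washes through PEI-soaked GF/B filters.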

Assay [4] addresses Sodium-dependent serotonin transporter (Rattus norvegicus, UniProt P31652). As to the kind of experiment: Selectivity for the Serotonin transporter using [3H]paroxetine binding assay. The method in brief:
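Serotonin transporter binding used 1.5 mg hindbrain from male Sprague–Dawley rats with 0.2 nM [3H]paroxetine. Buffer was 50 mM Tris, 120 mM NaCl, 0.5 mM KCl, pH 7.4. Incubated 90 min at room temperature. Nonspecific binding defined with 1 μM citalopram. Ice-cold washes through PEI-soaked GF/B filters.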

In assay [5] the target is Monoamine transporters; serotonin & dopamine (Rattus norvegicus) (UniProt P31652+P23977). The experiment in a line: Ratio of IC50 of 5-HT (serotonin transporter) to IC50 of DA (dopamine transporter). In kind it is protein assay.
The target of assay [6] is Monoamine transporters; Norepininephrine & dopamine (Rattus norvegicus) (UniProt P23977+Q9WTR4). As to the kind of experiment: Ratio of IC50 of NE (norepinephrine transporter) to IC50 of DA (dopamine transporter). In kind it is protein assay.

Norepinephrine transporter, sequence (Q9WTR4 whole entry): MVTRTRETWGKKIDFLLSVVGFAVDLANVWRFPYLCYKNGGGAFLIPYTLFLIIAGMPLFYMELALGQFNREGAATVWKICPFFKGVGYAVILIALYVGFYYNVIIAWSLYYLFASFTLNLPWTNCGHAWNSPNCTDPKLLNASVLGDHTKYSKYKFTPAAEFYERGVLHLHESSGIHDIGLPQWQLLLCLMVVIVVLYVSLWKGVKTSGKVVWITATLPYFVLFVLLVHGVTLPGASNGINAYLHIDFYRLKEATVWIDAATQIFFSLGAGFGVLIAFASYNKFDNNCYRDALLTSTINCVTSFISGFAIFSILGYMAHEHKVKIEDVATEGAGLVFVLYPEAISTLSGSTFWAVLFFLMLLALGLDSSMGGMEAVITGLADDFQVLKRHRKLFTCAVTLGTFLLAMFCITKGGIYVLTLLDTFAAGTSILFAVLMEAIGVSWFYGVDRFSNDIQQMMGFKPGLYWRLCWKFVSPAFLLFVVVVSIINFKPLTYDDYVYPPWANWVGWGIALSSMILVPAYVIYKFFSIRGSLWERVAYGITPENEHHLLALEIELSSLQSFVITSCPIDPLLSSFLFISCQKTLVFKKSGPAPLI
Monoamine transporters; serotonin & dopamine (Rattus norvegicus), sequence (P23977 whole entry, looked up): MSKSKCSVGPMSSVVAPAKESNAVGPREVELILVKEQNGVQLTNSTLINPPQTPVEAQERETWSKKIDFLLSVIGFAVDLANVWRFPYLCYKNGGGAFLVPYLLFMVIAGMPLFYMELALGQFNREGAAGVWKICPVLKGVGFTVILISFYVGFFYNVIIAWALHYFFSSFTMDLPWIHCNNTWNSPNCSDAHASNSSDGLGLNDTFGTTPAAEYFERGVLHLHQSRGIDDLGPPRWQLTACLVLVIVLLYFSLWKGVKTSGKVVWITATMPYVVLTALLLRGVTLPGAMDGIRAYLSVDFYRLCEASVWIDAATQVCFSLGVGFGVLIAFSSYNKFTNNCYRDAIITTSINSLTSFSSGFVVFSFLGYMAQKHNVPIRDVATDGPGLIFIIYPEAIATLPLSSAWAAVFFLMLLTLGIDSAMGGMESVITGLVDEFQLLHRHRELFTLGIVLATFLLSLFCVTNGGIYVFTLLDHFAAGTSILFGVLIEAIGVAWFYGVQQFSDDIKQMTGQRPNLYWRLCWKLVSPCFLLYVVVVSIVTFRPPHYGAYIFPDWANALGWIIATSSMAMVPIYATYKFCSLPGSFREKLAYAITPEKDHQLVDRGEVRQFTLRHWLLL
Monoamine transporters; serotonin & dopamine (Rattus norvegicus), sequence (P31652 whole entry, looked up): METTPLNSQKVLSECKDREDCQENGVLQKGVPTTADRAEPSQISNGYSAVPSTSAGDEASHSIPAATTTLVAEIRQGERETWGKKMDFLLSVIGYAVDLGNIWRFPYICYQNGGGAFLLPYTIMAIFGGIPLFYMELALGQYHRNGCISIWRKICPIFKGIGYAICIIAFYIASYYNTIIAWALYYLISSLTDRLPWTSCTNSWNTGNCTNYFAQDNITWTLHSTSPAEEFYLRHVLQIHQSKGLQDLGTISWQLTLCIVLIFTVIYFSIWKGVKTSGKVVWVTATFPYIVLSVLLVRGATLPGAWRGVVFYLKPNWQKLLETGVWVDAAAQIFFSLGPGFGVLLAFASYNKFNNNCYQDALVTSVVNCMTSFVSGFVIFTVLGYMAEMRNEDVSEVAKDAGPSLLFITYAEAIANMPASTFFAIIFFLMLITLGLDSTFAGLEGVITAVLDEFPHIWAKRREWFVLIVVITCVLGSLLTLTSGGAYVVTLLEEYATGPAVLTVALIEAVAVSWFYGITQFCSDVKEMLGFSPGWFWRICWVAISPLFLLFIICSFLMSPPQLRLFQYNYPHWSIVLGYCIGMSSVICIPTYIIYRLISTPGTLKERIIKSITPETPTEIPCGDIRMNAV
T1 sequence (P23977 whole entry): as the sequence (P23977 whole entry, looked up) above
Sodium-dependent serotonin transporter, sequence (P31652 whole entry): as the sequence (P31652 whole entry, looked up) above

Turning to `CN(C)C1C2CCC(CC2OC(=O)c2ccccc2)C1c1ccccc1` (stereo in doubt; 19) [listing 1 of 2 here], the IC50 was 8.24 µM in assay [1], 2.27 µM in assay [2], 4.19 µM in assay [3] and 1.88 µM in assay [4].

As for `CN(C)C1C2CCC(CC2=O)C1c1ccccc1` (stereo in doubt; 6) [listing 1 of 2 here], the IC50 in assay [1] was found to be 9.14 µM; in assay [2], 4.01 µM; in assay [3] it was 4.12 µM; in assay [4], 31.4 µM.

In the case of `CN(C)CC1C2CCC(CC2)C1c1ccc(Cl)c(Cl)c1` (stereo not drawn), the IC50 in assay [3] amounted to 0.096 µM; in assay [4], 0.261 µM.

On to `CC(=O)OC1CC2CCC1C(N(C)C)C2c1ccccc1` (stereo in doubt; 17) [listing 1 of 2 here], for which the results for the Ratio in assay [5] and in assay [6] were 0.5 and 1, respectively.

In the case of `CN(C)C1C2CCC(CC2O)C1c1ccccc1` (stereo in doubt; 15) [listing 1 of 2 here], the IC50 in assay [1] is 23 µM; in assay [2], 9.92 µM; in assay [3], 34.4 µM; in assay [4], greater than 100 µM.

As to `CN(C)C1C2CCC(CC2OC(=O)c2ccccc2)C1c1ccccc1` (stereo in doubt; 12) [listing 1 of 2 here], the results for the Ratio in assay [5] and in assay [6] were 41 and 5.4, respectively.

Turning to `CN(C)C1C2CCC(CC2OC(=O)c2ccccc2)C1c1ccccc1` (stereo in doubt; 11) [listing 1 of 2 here], the IC50 is 0.372 µM in assay [1], 0.358 µM in assay [2], 0.225 µM in assay [3] and 0.053 µM in assay [4].

As to `CC(=O)OC1CC2CCC1C(N(C)C)C2c1ccccc1` (stereo in doubt; 9) [listing 1 of 2 here], the Ratio in assay [5] is 0.46; in assay [6] it was 0.1.

For the compound `CC(=O)OC1CC2CCC1C(N(C)C)C2c1ccccc1` (stereo in doubt; 10) [listing 1 of 2 here], the Ratio in assay [5] was determined as 14; in assay [6], 4.5.

In the case of `CC(=O)OC1CC2CCC1C(N(C)C)C2c1ccccc1` (stereo in doubt; 16) [listing 1 of 2 here], the IC50 in assay [1] was found to be 16.3 µM; in assay [2] it was 13.6 µM; in assay [3], 10.4 µM; in assay [4], 4.77 µM.

On to `CN(C)C1C2CCC(CC2O)C1c1ccccc1` (stereo in doubt; 7) [listing 1 of 2 here], for which the Ratio stood at 4.7 in assay [5] and 0.85 in assay [6].

Turning to `CN(C)C1C2CCC(CC2OC(=O)c2ccccc2)C1c1ccccc1` (stereo in doubt; 18) [listing 1 of 2 here], the Ratio in assay [5] was 0.35; in assay [6], 3.4.

On to `CN(C)C1C2CCC(CC2O)C1c1ccccc1` (stereo in doubt; 8) [listing 1 of 2 here], for which the IC50 in assay [1] is 2.81 µM; in assay [2], 2.04 µM; in assay [3], 7.23 µM; in assay [4], 21.8 µM.

For the compound `CC(=O)OC1CC2CCC1C(N(C)C)C2c1ccccc1` (stereo in doubt; 9) [listing 2 of 2 here], the IC50 came out at 4.93 µM in assay [1], 5.33 µM in assay [2], 0.535 µM in assay [3] and 2.45 µM in assay [4].

As to `CN(C)C1C2CCC(CC2O)C1c1ccccc1` (stereo in doubt; 7) [listing 2 of 2 here], the IC50 in assay [1] was found to be 4.45 µM; in assay [2], 1.77 µM; in assay [3], 1.51 µM; in assay [4] it was 8.38 µM.

On to `CC(=O)OC1CC2CCC1C(N(C)C)C2c1ccccc1` (stereo in doubt; 17) [listing 2 of 2 here], for which the IC50 in assay [1] came to 75 µM; in assay [2] it was 45.6 µM; in assay [3] it was 46.8 µM; in assay [4], 22.8 µM.

Consider `COC(=O)[C@H](c1ccccc1)[C@H]1CCCCN1` [DEXMETHYLPHENIDATE], for which the figures for the IC50 in assay [3] and in assay [4] were 0.989 µM and 224 µM, respectively.

`CN(C)C1C2CCC(CC2O)C1c1ccccc1` (stereo in doubt; 8) [listing 2 of 2 here]: the results for the Ratio in assay [5] and in assay [6] were 11 and 3.5, respectively.

As to `CN(C)C1C2CCC(CC2O)C1c1ccccc1` (stereo in doubt; 15) [listing 2 of 2 here], the figures for the Ratio in assay [5] and in assay [6] were greater than 10 and 3.5, respectively.

As for `CC(=O)OC1CC2CCC1C(N(C)C)C2c1ccccc1` (stereo in doubt; 16) [listing 2 of 2 here], the Ratio in assay [5] stood at 0.35; in assay [6], 0.76.

In the case of `CN(C)C1C2CCC(CC2=O)C1c1ccccc1` (stereo in doubt; 13) [listing 1 of 2 here], the IC50 in assay [1] is 24.7 µM; in assay [2] it was 10.3 µM; in assay [3], 10.6 µM; in assay [4] it was 61.2 µM.

Regarding `CN(C)C1C2CCC(CC2=O)C1c1ccccc1` (stereo in doubt; 13) [listing 2 of 2 here], the Ratio was found to be 5.9 in assay [5] and 1 in assay [6].

For `CN(C)C1C2CCC(CC2=O)C1c1ccccc1` (stereo in doubt; 6) [listing 2 of 2 here], the Ratio in assay [5] stood at 7.8; in assay [6] it was 1.

Take `CN(C)C1C2CCC(CC2OC(=O)c2ccccc2)C1c1ccccc1` (stereo in doubt; 19) [listing 2 of 2 here]: the Ratio in assay [5] is 0.83; in assay [6], 1.8.

As to `CC(=O)OC1CC2CCC1C(N(C)C)C2c1ccccc1` (stereo in doubt; 10) [listing 2 of 2 here], the IC50 in assay [1] was 25.8 µM; in assay [2], 12.2 µM; in assay [3], 55.4 µM; in assay [4], 176 µM.

Regarding `CN(C)C1C2CCC(CC2OC(=O)c2ccccc2)C1c1ccccc1` (stereo in doubt; 18) [listing 2 of 2 here], the IC50 in assay [1] amounted to 4.84 µM; in assay [2], 2.2 µM; in assay [3] it was 7.38 µM; in assay [4], 0.76 µM.

Take `CN(C)C1C2CCC(CC2O)C1c1ccccc1` (stereo in doubt; 14) [listing 1 of 2 here]: the Ratio in assay [5] was found to be 1.7; in assay [6], 1.1.

For `CN(C)C1C2CCC(CC2OC(=O)c2ccccc2)C1c1ccccc1` (stereo in doubt; 12) [listing 2 of 2 here], the IC50 was found to be 0.687 µM in assay [1], 0.27 µM in assay [2], 1.47 µM in assay [3] and 11.1 µM in assay [4].

With `CN(C)C1C2CCC(CC2O)C1c1ccccc1` (stereo in doubt; 14) [listing 2 of 2 here], the IC50 worked out at 10.9 µM in assay [1], 7.04 µM in assay [2], 7.73 µM in assay [3] and 12.3 µM in assay [4].

As to `CN(C)C1C2CCC(CC2OC(=O)c2ccccc2)C1c1ccccc1` (stereo in doubt; 11) [listing 2 of 2 here], the Ratio was found to be 0.15 in assay [5] and 0.65 in assay [6].

The term IC50 denotes the concentration that gives 50% inhibition. Read a low IC50 as greater potency in that assay.
